From ChEMBL document CHEMBL2040825, “Synthesis and cytotoxicity of 3,4-disubstituted-5-(3,4,5-trimethoxyphenyl)-4H-1,2,4-triazoles and novel 5,6-dihydro-[1,2,4]triazolo[3,4-b][1,3,4]thiadiazole derivatives bearing 3,4,5-trimethoxyphenyl moiety” (Bioorg Med Chem Lett, 2012)

Assays:
Format in all cases: functional, cell-based
HT-29 = test: Cytotoxicity against human HT-29 cells after 48 hrs by MTT assay; settings: HT-29, 48 h
Method in brief: (§1)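 Cells grown in DMEM with 10% FBS and passaged by trypsinization at 70-80% confluence. Seeding density was 8 × 10^4 cells/well for MKN45, HT-29 and MCF-7 and 5 × 10^4 cells/well for HepG2, then 24 h attachment at 37 °C. Compounds from 10 mM DMSO stock were diluted in medium and applied for 48 h at 37 °C, with 0.1% DMSO as negative control.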

HepG2 = test: Cytotoxicity against human HepG2 cells after 48 hrs by MTT assay; settings: HepG2, 48 h; method in brief: as §1
MCF7 = test: Cytotoxicity against human MCF7 cells after 48 hrs by MTT assay; settings: MCF7, 48 h; method in brief: as §1
MKN-45 = test: Cytotoxicity against human MKN45 cells after 48 hrs by MTT assay; settings: MKN-45, 48 h; method in brief: as §1

COc1cc(-c2nnc(SC)n2/N=C/c2ccccc2)cc(OC)c1OC
IC50 (HT-29): > 200 µM | IC50 (HepG2): > 200 µM | IC50 (MCF7): > 200 µM | IC50 (MKN-45): 28.5 µM

COc1cc(-c2nnc(SCc3ccccc3)n2/N=C/c2ccccc2)cc(OC)c1OC
IC50 (HT-29): > 200 µM | IC50 (HepG2): > 200 µM | IC50 (MCF7): > 200 µM | IC50 (MKN-45): > 200 µM

COc1cc(-c2nnc(SCc3ccc(F)cc3)n2/N=C/c2ccccc2)cc(OC)c1OC
IC50 (HT-29): > 200 µM | IC50 (HepG2): > 200 µM | IC50 (MCF7): > 200 µM | IC50 (MKN-45): > 200 µM

COc1cc(-c2nnc(SCc3ccccc3Cl)n2/N=C/c2ccccc2)cc(OC)c1OC
IC50 (HT-29): > 200 µM | IC50 (HepG2): 31.7 µM | IC50 (MCF7): > 200 µM | IC50 (MKN-45): > 200 µM

COc1ccc(/C=N/n2c(SC)nnc2-c2cc(OC)c(OC)c(OC)c2)c(OC)c1
IC50 (HT-29): 144 µM | IC50 (HepG2): > 200 µM | IC50 (MCF7): > 200 µM | IC50 (MKN-45): > 200 µM

COc1ccc(/C=N/n2c(SCc3ccc(F)cc3)nnc2-c2cc(OC)c(OC)c(OC)c2)c(OC)c1
IC50 (HT-29): 126 µM | IC50 (HepG2): > 200 µM | IC50 (MCF7): > 200 µM | IC50 (MKN-45): > 200 µM

COc1ccc(/C=N/n2c(SCc3ccccc3Cl)nnc2-c2cc(OC)c(OC)c(OC)c2)c(OC)c1
IC50 (HT-29): > 200 µM | IC50 (HepG2): > 200 µM | IC50 (MCF7): 63.7 µM | IC50 (MKN-45): > 200 µM

COc1ccc(/C=N/n2c(SCc3ccccc3)nnc2-c2cc(OC)c(OC)c(OC)c2)c(OC)c1
IC50 (HT-29): > 200 µM | IC50 (HepG2): 60.9 µM | IC50 (MCF7): 153 µM | IC50 (MKN-45): 49 µM

CCOC(=O)CSc1nnc(-c2cc(OC)c(OC)c(OC)c2)n1/N=C/c1ccc(OC)cc1OC
IC50 (HT-29): > 200 µM | IC50 (HepG2): > 200 µM | IC50 (MCF7): > 200 µM | IC50 (MKN-45): > 200 µM

COc1cc(-c2nnc3n2NC(CC(=O)c2ccc(C)cc2)(c2ccccc2)S3)cc(OC)c1OC (stereo not given)
IC50 (HT-29): 151 µM | IC50 (HepG2): 0.58 µM | IC50 (MCF7): > 200 µM | IC50 (MKN-45): 7.47 µM

CCOC(=O)CC1(c2ccccc2)Nn2c(nnc2-c2cc(OC)c(OC)c(OC)c2)S1 (stereo not given)
IC50 (HT-29): > 200 µM | IC50 (HepG2): > 200 µM | IC50 (MCF7): > 200 µM | IC50 (MKN-45): > 200 µM

COc1ccc(C2(CC(=O)c3ccc(C)cc3)Nn3c(nnc3-c3cc(OC)c(OC)c(OC)c3)S2)c(OC)c1 (stereo not given)
IC50 (HT-29): 66.8 µM | IC50 (HepG2): 3.17 µM | IC50 (MCF7): 10.9 µM | IC50 (MKN-45): 13.8 µM

COc1cccc2c1C(=O)c1c(O)c3c(c(O)c1C2=O)C[C@@](O)(C(=O)CO)C[C@@H]3O[C@H]1C[C@H](N)[C@H](O)[C@H](C)O1 [DOXORUBICIN]
IC50 (HepG2): 5.57 µM | IC50 (MKN-45): 0.168 µM
